Measured values published in ChEMBL document CHEMBL2040750, “Hybrids of ravuconazole: synthesis and biological evaluation” (2012).
Values after ≈ are worked out from the molar mass of the structure shown. Active and inactive are the calls of the source. The rule behind the calls is not given here.

Legend:
Format in all cases: functional
Staphylococcus aureus [1] = assay: Antibacterial activity Staphylococcus aureus NCIM 2079 at 100 ug/disc by agar-well diffusion assay
Method in brief: (§1)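 Agar-well diffusion screen against standard strains. Zone of inhibition is the read-out. Chloramphenicol, nystatin and ravuconazole were run as positive controls.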

Escherichia coli [2] = assay: Antibacterial activity Escherichia coli NCIM 2109 at 100 ug/disc by agar-well diffusion assay; details: for zone of inhibition at 100 µg/disc: read-out: DIZ; method in brief: as §1
Bacillus subtilis [3] = assay: Antibacterial activity Bacillus subtilis NCIM 2250 at 100 ug/disc by agar-well diffusion assay; details: for zone of inhibition at 100 µg/disc: read-out: DIZ; method in brief: as §1
Pseudomonas aeruginosa [4] = assay: Antibacterial activity Pseudomonas aeruginosa NCIM 2036 at 100 ug/disc by agar-well diffusion assay; details: for zone of inhibition at 100 µg/disc: read-out: DIZ; method in brief: as §1
Aspergillus niger [5] = assay: Antifungal activity Aspergillus niger NCIM 545 at 100 ug/disc by agar-well diffusion assay; details: for zone of inhibition at 100 µg/disc: read-out: DIZ; method in brief: as §1
Candida albicans [6] = assay: Antifungal activity Candida albicans NCIM 3471 at 100 ug/disc by agar-well diffusion assay; details: for zone of inhibition at 100 µg/disc: read-out: DIZ; method in brief: as §1
Staphylococcus aureus [7] = assay: Antibacterial activity Staphylococcus aureus NCIM 2079 after 24 hrs by NCCLS method
Method in brief: (§2)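 Broth microdilution MIC per NCCLS. Compounds dissolved in DMSO, serially diluted in growth medium, incubated at 37 °C. Read at 24 h for bacteria and 24–72 h for fungi. MIC90 taken as the first well with about 90% growth reduction relative to the drug-free well.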

Escherichia coli [8] = assay: Antibacterial activity Escherichia coli NCIM 2109 after 24 hrs by NCCLS method; method in brief: as §2
Bacillus subtilis [9] = assay: Antibacterial activity Bacillus subtilis NCIM 2250 after 24 hrs by NCCLS method; method in brief: as §2
Pseudomonas aeruginosa [10] = assay: Antibacterial activity Pseudomonas aeruginosa NCIM 2036 after 24 hrs by NCCLS method; method in brief: as §2
Aspergillus niger [11] = assay: Antifungal activity Aspergillus niger NCIM 545 after 24 to 72 hrs by NCCLS method; method in brief: as §2
Candida albicans [12] = assay: Antifungal activity Candida albicans NCIM 3471 after 24 to 72 hrs by NCCLS method; method in brief: as §2

Row | Structure (SMILES) | MIC (Staphylococcus aureus [7]) | MIC (Escherichia coli [8]) | MIC (Bacillus subtilis [9]) | MIC (Pseudomonas aeruginosa [10]) | MIC (Aspergillus niger [11]) | MIC (Candida albicans [12]) | MIC (Escherichia coli [8]; NCIM 2109, 24 h) [mg/L] | MIC (Pseudomonas aeruginosa [10]; NCIM 2036, 24 h) [mg/L] | MIC (Bacillus subtilis [9]; NCIM 2250, 24 h) [mg/L] | diameter of the inhibition zone (DIZ) (Staphylococcus aureus [1]) | zone of inhibition at 100 µg/disc (Escherichia coli [2]) [mm] | diameter of the inhibition zone (DIZ) (Bacillus subtilis [3]) | diameter of the inhibition zone (DIZ) (Pseudomonas aeruginosa [4]) | zone of inhibition at 100 µg/disc (Aspergillus niger [5]) [mm] | zone of inhibition at 100 µg/disc (Candida albicans [6]) [mm] | zone of inhibition at 100 µg/disc (Pseudomonas aeruginosa [4]) [mm] | diameter of the inhibition zone (DIZ) (Aspergillus niger [5]) | diameter of the inhibition zone (DIZ) (Candida albicans [6]) | zone of inhibition at 100 µg/disc (Bacillus subtilis [3]) [mm] | also measured
1 | FC(F)(F)c1cc(/C(Cn2cncn2)=N\Nc2nc(-c3cc(C(F)(F)F)cc(C(F)(F)F)c3)cs2)cc(C(F)(F)F)c1 | inactive | inactive | inactive | inactive | 32 mg/L (≈ 50.6 µM) | 64 mg/L (≈ 101 µM) |  |  |  | inactive | 13.1 | inactive | inactive | 15.2 | 11.7 |  |  |  |  | 
2 | FC(F)(F)c1cc(-c2csc(N/N=C(/Cn3cncn3)c3ccc(Br)cc3)n2)cc(C(F)(F)F)c1 | inactive |  | inactive | inactive | > 64 mg/L | > 64 mg/L | > 64 |  |  | inactive | 11.4 | inactive | inactive | 10.9 | 13.9 |  |  |  |  | 
3 | O=[N+]([O-])c1ccc(/C(Cn2cncn2)=N\Nc2nc(-c3ccc(F)cc3)cs2)cc1 | inactive | inactive |  | inactive | > 64 mg/L | > 64 mg/L |  |  | > 64 | inactive |  |  | inactive | 14.4 | 11.2 |  |  |  | 11.3 | diameter of the inhibition zone (DIZ) (Escherichia coli [2]): inactive
4 | FC(F)(F)c1cc(/C(Cn2cncn2)=N\Nc2nc(-c3ccc(Br)cc3)cs2)cc(C(F)(F)F)c1 | inactive |  |  |  | inactive | inactive | > 64 | 32 (≈ 55.6 µM) | > 64 | inactive | 17 |  |  |  |  | 20.4 | inactive | inactive | 10.1 | 
5 | O=[N+]([O-])c1ccc(/C(Cn2cncn2)=N\Nc2nc(-c3ccc([N+](=O)[O-])cc3)cs2)cc1 | inactive |  | inactive |  | inactive | inactive | > 64 | 64 (≈ 142 µM) |  | inactive | 10.8 | inactive |  |  |  | 20.8 | inactive | inactive |  | 
6 | Fc1ccc(-c2csc(N/N=C(/Cn3cncn3)c3cc(C(F)(F)F)cc(C(F)(F)F)c3)n2)cc1 |  | inactive |  |  | 32 mg/L (≈ 62.2 µM) | > 64 mg/L |  | 16 (≈ 31.1 µM) | > 64 |  |  |  |  | 17.3 | 19.4 | 22.9 |  |  | 9.77 | zone of inhibition at 100 µg/disc (Staphylococcus aureus [1]; read-out: DIZ): 21.2 mm; diameter of the inhibition zone (DIZ) (Escherichia coli [2]): inactive; MIC (Staphylococcus aureus [7]; NCIM 2079, 24 h): 64 mg/L (≈ 124 µM)

Further lines, with some results ahead:

Row | MIC (Staphylococcus aureus [7]) | MIC (Escherichia coli [8]) | MIC (Bacillus subtilis [9]) | MIC (Pseudomonas aeruginosa [10]) | MIC (Aspergillus niger [11]) | MIC (Candida albicans [12]) | MIC (Escherichia coli [8]; NCIM 2109, 24 h) [mg/L] | MIC (Pseudomonas aeruginosa [10]; NCIM 2036, 24 h) [mg/L] | MIC (Bacillus subtilis [9]; NCIM 2250, 24 h) [mg/L] | Structure (SMILES) | diameter of the inhibition zone (DIZ) (Staphylococcus aureus [1]) | zone of inhibition at 100 µg/disc (Escherichia coli [2]) [mm] | diameter of the inhibition zone (DIZ) (Bacillus subtilis [3]) | diameter of the inhibition zone (DIZ) (Pseudomonas aeruginosa [4]) | zone of inhibition at 100 µg/disc (Aspergillus niger [5]) [mm] | zone of inhibition at 100 µg/disc (Candida albicans [6]) [mm] | zone of inhibition at 100 µg/disc (Pseudomonas aeruginosa [4]) [mm] | diameter of the inhibition zone (DIZ) (Aspergillus niger [5]) | diameter of the inhibition zone (DIZ) (Candida albicans [6]) | zone of inhibition at 100 µg/disc (Bacillus subtilis [3]) [mm] | also measured
7 | inactive |  | inactive |  | inactive | inactive | > 64 | 64 (≈ 132 µM) |  | O=[N+]([O-])c1ccc(/C(Cn2cncn2)=N\Nc2nc(-c3ccc(Br)cc3)cs2)cc1 | inactive | 11 | inactive |  |  |  | 19.8 | inactive | inactive |  | 
8 | inactive |  | inactive | inactive | inactive | inactive | > 64 |  |  | O=[N+]([O-])c1ccc(-c2csc(N/N=C(/Cn3cncn3)c3ccc(Br)cc3)n2)cc1 | inactive | 14 | inactive | inactive |  |  |  | inactive | inactive |  | 
9 | inactive |  |  | inactive | > 64 mg/L | > 64 mg/L | > 64 |  | > 64 | O=[N+]([O-])c1ccc(-c2csc(N/N=C(/Cn3cncn3)c3ccc(Cl)cc3)n2)cc1 | inactive | 10.6 |  | inactive | 14.5 | 11.7 |  |  |  | 12.2 | 
